Test results taken from ChEMBL document CHEMBL4765251, “Efficient identification of novel anti-glioma lead compounds by machine learning models” (Eur J Med Chem, 2020).

How the values were obtained:
[1] = Selectivity index, ratio of CC50 for Wistar rat astrocytes to EC50 for human U-251 MG cells
Method in brief: (§1)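 Selectivity index is astrocyte CC50 divided by the glioma-line EC50, both from 72 h SRB assays. No index is given when astrocyte cytotoxicity could not be calculated at the highest concentration tested.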

C6 = test: Antiproliferative activity against rat C6 cells assessed as cell growth inhibition measured after 72 hrs by SRB assay; type: functional, cell-based; conditions: C6, 72 h
[2] = Cytotoxicity against Wistar rat astrocytes assessed as cell growth inhibition measured after 72 hrs by SRB assay; type: cell-based, Astrocyte
Method in brief: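 Primary astrocytes taken from the cortex of 2-day-old Wistar rats by mechanical dissociation, grown on poly-L-lysine in high-glucose DMEM and treated at 90% confluence (12-15 days). Exposed to 0.1-100 µM for 72 h, then SRB assay with absorbance read at 510 nm against DMSO controls. Mean ± SD of three independent assays.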

U-87 MG = test: Antiproliferative activity against human U87MG cells assessed as cell growth inhibition measured after 72 hrs by SRB assay; type: functional, cell-based, U-87MG ATCC
Method in brief: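 U87MG human glioma cells grown in DMEM with 10% FBS at 37 °C, used up to 30 passages and treated at 40-50% confluence. Exposed to 0.1-100 µM for 72 h, with DMSO at most 0.1% final. TCA-fixed, stained with SRB, dye solubilized in Tris pH 10.5, read at 510 nm, expressed as % of DMSO controls. Mean ± SD of three independent assays.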

[3] = Selectivity index, ratio of CC50 for Wistar rat astrocytes to EC50 for human U87MG cells; method in brief: as §1
U-251 = test: Antiproliferative activity against human U251MG cells assessed as cell growth inhibition measured after 72 hrs by SRB assay; type: functional, cell-based; conditions: U-251, 72 h
[4] = Selectivity index, ratio of CC50 for Wistar rat astrocytes to EC50 for rat C6 cells; method in brief: as §1
Rattus norvegicus = species: Rattus norvegicus; test: Inhibition of TrxR in rat liver assessed as reduction in TNB formation using DTNB and NADPH as substrate at 100 uM preincubated with enzyme for 15 mins followed by NADPH addition by absorbance based analysis; type: tissue-based
Method in brief: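 TrxR activity was measured at 37 °C in 100 mM potassium phosphate pH 7.0 with 2 mg/mL DTNB and 0.01 mg/mL enzyme. Enzyme was preincubated for 15 min with compound or DMSO, then the reaction was started with 0.2 mg/mL NADPH. TNB formation was followed at 412 nm (ε 13.6 mM-1 cm-1). Assays were run in duplicate, with enzyme-free blanks subtracted.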

Astrocyte = test: Cytotoxicity against Wistar rat astrocytes assessed as cell growth inhibition at 100 uM measured after 72 hrs by SRB assay; type: cell-based

| Structure (SMILES) | Ratio CC50/EC50 [1] | EC50 (C6) [µM] | CC50 at 72 h [2] [µM] | EC50 (U-87 MG) [µM] | Ratio CC50/EC50 [3] | EC50 (U-251) [µM] | Ratio CC50/EC50 [4] | inhibition (Rattus norvegicus) [%] | Activity (Astrocyte) |
| --- | --- | --- | --- | --- | --- | --- | --- | --- | --- |
| O=C(/C=C/c1ccc([N+](=O)[O-])o1)c1ccc(I)cc1 | 5.4 | 2.1 | 68.2 | 5.2 | 13.1 | 12.5 | 32.5 | – | – |
| O=C(/C=C/c1ccc([N+](=O)[O-])o1)c1ccc(N2CCCC2)cc1 | 1.8 | 16.4 | 65.8 | 35.4 | 1.8 | 35.9 | 4 | – | – |
| CSc1ccc(C(=O)/C=C/c2ccc([N+](=O)[O-])o2)cc1 | 2 | 1.6 | 28.4 | 3.9 | 7.3 | 14.2 | 17.7 | 56.4 | – |
| COc1ccc(/C=C/C(=O)c2ccc(-c3ccccc3)cc2)cc1 | – | > 50 | – | – | – | > 50 | – | – | Non-Toxic |
| O=C(/C=C/c1ccc([N+](=O)[O-])o1)c1ccc(-n2ccnc2)cc1 | 2 | 3.5 | 45.3 | 13.4 | 3.4 | 22.6 | 12.9 | – | – |
| CC(C)(C)c1ccc(C(=O)/C=C/c2ccco2)cc1 | – | 18.5 | 88.7 | 32.3 | – | 16.4 | – | 3.6 | – |
| CC(C)(C)c1ccc(C(=O)/C=C/c2ccc([N+](=O)[O-])o2)cc1 | – | 28.6 | – | – | – | 44.5 | – | – | Non-Toxic |
| O=C(/C=C/c1ccco1)c1ccc(C2CCCCC2)cc1 | – | > 50 | – | – | – | 26.4 | – | – | Non-Toxic |
| CC(=O)c1ccc(NCCC(=O)c2cccs2)cc1 | – | 46.6 | – | – | – | > 50 | – | – | Non-Toxic |
| O=C(/C=C/c1ccc([N+](=O)[O-])o1)c1ccc(-c2ccccc2)cc1 | – | 17.7 | – | – | – | 24.6 | – | – | Non-Toxic |
| O=C(/C=C/c1ccc([N+](=O)[O-])o1)c1ccc(Br)cc1 | 3.9 | 2.7 | 85.4 | 12.6 | 6.7 | 21.4 | 31.6 | – | – |
| O=C(/C=C/c1ccc([N+](=O)[O-])o1)c1ccc(C2CCCCC2)cc1 | 13 | 5.1 | 57.2 | 9.5 | 6 | 4.4 | 11.2 | – | – |
| O=C(/C=C/c1ccc(Cl)s1)c1ccc(-n2ccnc2)cc1 | – | 14.5 | – | – | – | 35.1 | – | – | Non-Toxic |
| CCCCc1ccc(C(=O)/C=C/c2ccco2)cc1 | – | 8.4 | > 100 | 12.3 | – | 6.4 | – | 60.4 | – |
| CSc1ccc(C(=O)/C=C/c2ccco2)cc1 | – | 14.4 | 98 | 45.1 | – | 24 | – | – | – |
| O=C(/C=C/c1ccc([N+](=O)[O-])o1)c1ccc(N2CCNCC2)cc1 | 2.6 | 1.5 | 44.3 | 4.9 | 9 | 16.7 | 29.5 | 0 | – |
| O=C(/C=C/c1ccc([N+](=O)[O-])o1)c1ccc(N2CCCCC2)cc1 | – | 48.7 | – | – | – | > 50 | – | – | Non-Toxic |
| C[N+](=O)c1ccc(/C=C/C(=O)c2ccc(N3CCOCC3)cc2)o1 | 2 | 6.6 | 75.8 | 9.8 | 7.7 | 37.8 | 11.5 | – | – |

| Structure (SMILES) | Ratio CC50/EC50 [1] | EC50 (C6) [µM] | CC50 at 72 h [2] [µM] | EC50 (U-87 MG) [µM] | Ratio CC50/EC50 [3] | EC50 (U-251) [µM] | Ratio CC50/EC50 [4] | inhibition (Rattus norvegicus) [%] | Activity (Astrocyte) |
| --- | --- | --- | --- | --- | --- | --- | --- | --- | --- |
| O=C(CS(=O)(=O)c1ccccc1)c1cc2ccccc2o1 | – | > 50 | – | – | – | > 50 | – | – | Non-Toxic |
| O=C(/C=C/c1cccc([N+](=O)[O-])c1)c1ccc(N2CCCCC2)cc1 | – | 32.5 | – | – | – | 20.3 | – | – | Non-Toxic |
| O=C(/C=C/c1ccco1)c1ccc(N2CCOCC2)cc1 | – | 23.6 | – | – | – | > 50 | – | – | Non-Toxic |
| COc1ccc(/C=C/C(=O)c2cccc(I)c2)cc1 | >4.7 | 14.6 | > 100 | 13.4 | >7.5 | 21.4 | >6.8 | – | – |
| Cc1ccc(C(=O)/C=C/c2ccco2)cc1 | – | 7.8 | > 100 | 19.2 | – | 23.3 | – | – | – |
| CN(C)c1ccc(/C=C/C(=O)c2ccc(-c3ccccc3)cc2)cc1 | – | 49.5 | – | – | – | > 50 | – | – | Non-Toxic |
| Cc1ccc(S(=O)(=O)CC(=O)c2cccc([N+](=O)[O-])c2)cc1 | – | > 50 | – | – | – | > 50 | – | – | Non-Toxic |
| CC(C)Oc1ccc(C(=O)NC(=S)Nc2cccc3ccccc23)cc1 | – | > 50 | – | – | – | > 50 | – | – | Non-Toxic |
| CCC(=O)Oc1cccc2ccc(/C=C/c3ccccc3[N+](=O)[O-])nc12 | 5.4 | 6.3 | 55.2 | 10.5 | 5.3 | 10.1 | 8.7 | – | – |
| O=C(/C=C/c1ccc([N+](=O)[O-])s1)c1ccc(-n2ccnc2)cc1 | 4.3 | 1.9 | 40.4 | 10.1 | 4 | 9.4 | 21.3 | – | – |
| Cc1ccc(N2C(=O)CC(Sc3ncccc3C(=O)O)C2=O)cc1Cl (stereo not given) | – | > 50 | – | – | – | > 50 | – | – | Non-Toxic |
| Cc1nonc1C(=O)c1no[n+]([O-])c1C(=O)c1nonc1C | – | > 50 | – | – | – | > 50 | – | – | Non-Toxic |
| COc1ccc(/C=C/C(=O)c2cccc(Br)c2)cc1 | – | 22.3 | – | – | – | 32.1 | – | – | Non-Toxic |
| O=C(/C=C/c1ccc(Cl)s1)c1ccc(N2CCCCC2)cc1 | – | 36.6 | – | – | – | > 50 | – | – | Non-Toxic |
| O=C(/C=C/c1ccc([N+](=O)[O-])cc1)c1ccc(N2CCCCC2)cc1 | – | > 50 | – | – | – | > 50 | – | – | Non-Toxic |
| Cc1no[n+]([O-])c1C(=O)c1no[n+]([O-])c1C(=O)c1no[n+]([O-])c1C | – | > 50 | – | – | – | > 50 | – | – | Non-Toxic |
| Cc1ccc(S(=O)(=O)/N=C/c2ccc(F)cc2)cc1 | – | 48.9 | – | – | – | > 50 | – | – | Non-Toxic |
| Cc1ccc(S(=O)(=O)CC(=O)c2ccc(Cl)cc2Cl)cc1 | – | > 50 | – | – | – | > 50 | – | – | Non-Toxic |
